Activity calls are given as the source filed them. The rule behind the calls is not given here.
Key:
[1] = molecular target: Mitogen-activated protein kinase 1 (Homo sapiens, UniProt P28482); experiment: Inhibition of ERK2 (unknown origin) in presence of [gamma-33P]ATP
[2] = Volume of distribution at steady state in Beagle dog at 5 mg/kg, iv by LC-MS analysis; assay type: ADME, organism-based, Canis lupus familiaris; conditions: in vivo, read-out: Vdss
L-363 = experiment: Antiproliferative activity against human L-363 cells assessed as inhibition of cell growth incubated for 72 hrs by cell-titer glo assay; assay type: functional, cell-based; conditions: L-363, 72 h
Summary of the method: (§1)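 Cells seeded at 10,000–30,000/cm² (adherent) or 100,000/mL (nonadherent) in medium with 10% fetal calf serum; after 24 h, treated in duplicate with serial dilutions for 72 h. Viable cell number read by CellTiter-Glo luminescence; IC50 from sigmoidal fit; at least two independent experiments.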

HCC1806 = experiment: Antiproliferative activity against human HCC1806 cells assessed as inhibition of cell growth incubated for 72 hrs by cell-titer glo assay; assay type: functional, cell-based; conditions: HCC1806, 72 h; summary of the method: as §1
[3] = molecular target: Fibroblast growth factor receptor 4 (Homo sapiens) (UniProt P22455); experiment: Inhibition of N-terminal His6-tagged recombinant human FGFR4 (442 to 755 residues) expressed in baculovirus infected Sf21 cells assessed as residual activity at 0.1 uM relative to control
[4] = molecular target: Glycogen synthase kinase-3 beta (Homo sapiens, UniProt P49841); experiment: Inhibition of GSK3beta (unknown origin) in presence of [gamma-33P]ATP
NCI-H146 = experiment: Antiproliferative activity against human NCI-H146 cells assessed as inhibition of cell growth incubated for 72 hrs by cell-titer glo assay; assay type: functional, cell-based; conditions: NCI-H146, 72 h
Summary of the method: (§2)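 Cells from ATCC or ECACC, kept in supplier-recommended medium with 1% penicillin-streptomycin at 37°C, 5% CO₂. Seeded at 10,000–30,000/cm² (adherent) or 100,000/mL (nonadherent) in medium with 10% fetal calf serum. Dosed after 24 h in duplicate with serial dilutions. Viable cells read by CellTiter-Glo 72 h later. IC50 from sigmoidal fit. At least two independent experiments.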

JIMT-1 = experiment: Antiproliferative activity against human JIMT-1 cells assessed as inhibition of cell growth incubated for 72 hrs by cell-titer glo assay; assay type: functional, cell-based; conditions: JIMT-1, 72 h; summary of the method: as §1
A2780 [5] = experiment: In vivo inhibition of PLK1 in human A2780 cells xenografted in nu/nu mouse assessed as decreased TCTP phosphorylation on Ser46 at 60 mg/kg, po administered for 6 to 12 hrs by immunohistochemistry analysis; assay type: functional, organism-based; conditions: time lower 6.0 hrs, time upper […]
U-118-MG = experiment: Antiproliferative activity against human U-118-MG cells assessed as inhibition of cell growth incubated for 72 hrs by cell-titer glo assay; assay type: functional, cell-based
[6] = molecular target: Serine/threonine-protein kinase Nek6 (Homo sapiens, UniProt Q9HC98); experiment: Inhibition of NEK6 (unknown origin) in presence of [gamma-33P]ATP
NCI-H82 = experiment: Antiproliferative activity against human NCI-H82 cells assessed as inhibition of cell growth incubated for 72 hrs by cell-titer glo assay; assay type: functional, cell-based; conditions: NCI-H82, 72 h; summary of the method: as §2
[7] = molecular target: Macrophage colony-stimulating factor 1 receptor (Homo sapiens) (UniProt P07333); experiment: Inhibition of N-terminal His6-tagged recombinant human Fms (538 to end residues) expressed in baculovirus infected Sf21 cells assessed as residual activity at 1 uM relative to control
ACHN = experiment: Antiproliferative activity against human ACHN cells assessed as inhibition of cell growth incubated for 72 hrs by cell-titer glo assay; assay type: functional, cell-based
Summary of the method: (§3)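 Cells seeded 10,000–30,000/cm² (adherent) or 100,000/mL (suspension) in medium with 10% fetal calf serum; after 24 h treated in duplicate with serial dilutions for 72 h. Viable cells read by CellTiter-Glo luminescence; IC50 from sigmoidal fit; at least two independent experiments.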

NHDF [8] = experiment: Induction of DNA damage in human NHDF cells assessed as H2AX phosphorylation at 0.5 to 1 uM incubated for 8 hrs followed by compound washout and measured after 24 to 48 hrs by Western blotting analysis; assay type: toxicity, cell-based; conditions: dose 0.5-1 µM
T84 = experiment: Antiproliferative activity against human T84 cells assessed as inhibition of cell growth incubated for 72 hrs by cell-titer glo assay; assay type: functional, cell-based; conditions: T84, 72 h
SAOS-2 = experiment: Antiproliferative activity against human SAOS-2 cells assessed as inhibition of cell growth incubated for 72 hrs by cell-titer glo assay; assay type: functional, cell-based; conditions: SAOS-2, 72 h; summary of the method: as §2
[9] = Inhibition of PKAalpha (unknown origin) in presence of [gamma-33P]ATP; parameters: species or system Homo sapiens
NCI-H1975 = experiment: Antiproliferative activity against human NCI-H1975 cells assessed as inhibition of cell growth incubated for 72 hrs by cell-titer glo assay; assay type: functional, cell-based; conditions: NCI-H1975, 72 h; summary of the method: as §2
[10] = molecular target: NUAK family SNF1-like kinase 1 (Homo sapiens) (UniProt O60285); experiment: Inhibition of N-terminal 6His-tagged recombinant human ARK5 (2 to end residues) expressed in baculovirus infected Sf21 cells assessed as residual activity at 1 uM relative to control
[11] = molecular target: Hepatocyte growth factor receptor (Homo sapiens, UniProt P08581); experiment: Inhibition of MET (unknown origin) in presence of [gamma-33P]ATP
A2780 [12] = experiment: Induction of mitosis in human A2780 cells xenografted in nu/nu mouse assessed as increased Histone H3 phosphorylation on Ser10 at 60 mg/kg, po administered for 2 to 6 hrs by immunohistochemistry analysis; assay type: functional, organism-based; conditions: time 2-6 hrs
[13] = Inhibition of PDGFR (unknown origin) in presence of [gamma-33P]ATP; parameters: species or system Homo sapiens
NCI-H460 = experiment: Antiproliferative activity against human NCI-H460 cells assessed as inhibition of cell growth incubated for 72 hrs by cell-titer glo assay; assay type: functional, cell-based; conditions: NCI-H460, 72 h; summary of the method: as §2
[14] = Antiproliferative activity against human AML-NS8 cells assessed as inhibition of cell growth incubated for 72 hrs by cell-titer glo assay; assay type: functional, cell-based; conditions: AML-NS8, 72 h; summary of the method: as §3
NHDF [15] = experiment: Cytotoxicity against human NHDF cells assessed as reduction in cell number at 0.5 to 1 uM incubated for 8 hrs followed by compound washout and measured after 24 to 48 hrs by cell titer glow assay; assay type: toxicity, cell-based; conditions: dose 0.5-1 µM
697 = experiment: Antiproliferative activity against human 697 cells assessed as inhibition of cell growth incubated for 72 hrs by cell-titer glo assay; assay type: functional, cell-based; conditions: Homo sapiens, 697, 72 h; summary of the method: as §3
[16] = Plasma concentration in nu/nu mouse xenografted with human HL-60 cells at 60 mg/kg, po administered for 10 days relative to control; assay type: ADME, organism-based; conditions: time 10 day
[17] = Antiproliferative activity against human HCC15 cells assessed as inhibition of cell growth incubated for 72 hrs by cell-titer glo assay; assay type: functional, cell-based; conditions: HCC15, 72 h; summary of the method: as §1
[18] = molecular target: Ribosomal protein S6 kinase alpha-3 (Homo sapiens) (UniProt P51812); experiment: Inhibition of N-terminal His6 tagged recombinant human full-length Rsk2 expressed in baculovirus infected Sf21 cells assessed as residual activity at 1 uM relative to control
A2780 [19] = experiment: In vivo inhibition of PLK1 in human A2780 cells xenografted in nu/nu mouse assessed as decreased TCTP phosphorylation on Ser46 at 60 mg/kg, po administered for 2 hrs by Western blotting analysis; assay type: functional, organism-based

Glycogen synthase kinase-3 beta, sequence (P49841 whole entry): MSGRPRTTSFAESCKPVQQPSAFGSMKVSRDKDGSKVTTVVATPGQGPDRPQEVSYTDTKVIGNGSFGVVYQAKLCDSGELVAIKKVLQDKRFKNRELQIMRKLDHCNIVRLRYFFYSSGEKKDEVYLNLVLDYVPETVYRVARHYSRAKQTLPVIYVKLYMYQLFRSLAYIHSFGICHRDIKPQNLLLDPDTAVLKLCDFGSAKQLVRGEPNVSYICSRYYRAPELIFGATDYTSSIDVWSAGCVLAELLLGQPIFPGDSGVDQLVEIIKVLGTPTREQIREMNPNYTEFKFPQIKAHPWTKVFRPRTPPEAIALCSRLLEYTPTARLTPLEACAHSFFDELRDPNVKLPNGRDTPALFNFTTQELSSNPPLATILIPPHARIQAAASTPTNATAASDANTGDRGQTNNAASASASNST
Macrophage colony-stimulating factor 1 receptor (Homo sapiens), sequence (P07333 whole entry): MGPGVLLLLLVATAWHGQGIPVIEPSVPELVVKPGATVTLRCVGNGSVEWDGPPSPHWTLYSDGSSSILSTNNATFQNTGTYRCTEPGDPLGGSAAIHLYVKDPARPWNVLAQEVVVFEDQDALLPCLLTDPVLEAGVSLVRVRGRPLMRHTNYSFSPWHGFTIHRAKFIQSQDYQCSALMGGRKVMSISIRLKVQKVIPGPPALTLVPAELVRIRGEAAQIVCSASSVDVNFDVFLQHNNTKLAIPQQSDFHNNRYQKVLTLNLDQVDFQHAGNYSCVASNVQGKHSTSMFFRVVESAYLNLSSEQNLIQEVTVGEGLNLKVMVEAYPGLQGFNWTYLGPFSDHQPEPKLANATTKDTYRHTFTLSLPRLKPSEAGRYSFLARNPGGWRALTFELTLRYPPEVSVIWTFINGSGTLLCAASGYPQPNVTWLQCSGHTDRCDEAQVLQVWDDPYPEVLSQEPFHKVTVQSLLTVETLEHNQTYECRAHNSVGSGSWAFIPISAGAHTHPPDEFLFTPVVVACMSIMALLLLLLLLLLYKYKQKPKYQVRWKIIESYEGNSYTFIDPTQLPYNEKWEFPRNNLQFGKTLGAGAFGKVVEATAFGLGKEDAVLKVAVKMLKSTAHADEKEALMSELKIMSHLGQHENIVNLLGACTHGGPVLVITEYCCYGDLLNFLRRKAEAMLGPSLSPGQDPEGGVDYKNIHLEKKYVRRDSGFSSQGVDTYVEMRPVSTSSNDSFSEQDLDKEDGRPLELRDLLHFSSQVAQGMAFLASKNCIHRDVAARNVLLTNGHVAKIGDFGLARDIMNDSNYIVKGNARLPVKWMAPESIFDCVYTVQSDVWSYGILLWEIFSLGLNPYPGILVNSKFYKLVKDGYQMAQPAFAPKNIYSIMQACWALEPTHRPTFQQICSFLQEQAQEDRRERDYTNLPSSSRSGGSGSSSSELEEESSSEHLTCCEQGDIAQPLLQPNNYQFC
Fibroblast growth factor receptor 4 (Homo sapiens), sequence (P22455 22-802 limits assumed): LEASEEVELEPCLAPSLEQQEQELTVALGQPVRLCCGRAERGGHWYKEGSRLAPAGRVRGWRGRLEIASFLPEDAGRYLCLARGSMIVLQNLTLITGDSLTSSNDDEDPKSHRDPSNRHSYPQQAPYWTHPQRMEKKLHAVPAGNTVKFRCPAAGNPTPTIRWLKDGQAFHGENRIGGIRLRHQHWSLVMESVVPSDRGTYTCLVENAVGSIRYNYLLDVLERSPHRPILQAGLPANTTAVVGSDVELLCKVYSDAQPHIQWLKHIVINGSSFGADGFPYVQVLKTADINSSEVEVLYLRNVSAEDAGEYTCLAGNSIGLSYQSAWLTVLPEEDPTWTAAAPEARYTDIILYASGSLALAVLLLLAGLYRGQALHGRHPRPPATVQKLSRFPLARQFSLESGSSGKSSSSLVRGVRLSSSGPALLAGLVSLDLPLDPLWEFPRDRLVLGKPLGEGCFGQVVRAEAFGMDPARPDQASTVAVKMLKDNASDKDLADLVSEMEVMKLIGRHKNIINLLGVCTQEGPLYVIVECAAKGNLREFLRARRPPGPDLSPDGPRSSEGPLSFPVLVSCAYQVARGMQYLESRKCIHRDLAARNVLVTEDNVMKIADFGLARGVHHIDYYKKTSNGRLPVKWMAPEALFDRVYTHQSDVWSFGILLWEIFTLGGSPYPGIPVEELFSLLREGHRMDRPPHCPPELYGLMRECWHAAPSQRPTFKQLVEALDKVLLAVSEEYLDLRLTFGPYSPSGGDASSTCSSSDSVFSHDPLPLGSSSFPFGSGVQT
Hepatocyte growth factor receptor, sequence (P08581 whole entry): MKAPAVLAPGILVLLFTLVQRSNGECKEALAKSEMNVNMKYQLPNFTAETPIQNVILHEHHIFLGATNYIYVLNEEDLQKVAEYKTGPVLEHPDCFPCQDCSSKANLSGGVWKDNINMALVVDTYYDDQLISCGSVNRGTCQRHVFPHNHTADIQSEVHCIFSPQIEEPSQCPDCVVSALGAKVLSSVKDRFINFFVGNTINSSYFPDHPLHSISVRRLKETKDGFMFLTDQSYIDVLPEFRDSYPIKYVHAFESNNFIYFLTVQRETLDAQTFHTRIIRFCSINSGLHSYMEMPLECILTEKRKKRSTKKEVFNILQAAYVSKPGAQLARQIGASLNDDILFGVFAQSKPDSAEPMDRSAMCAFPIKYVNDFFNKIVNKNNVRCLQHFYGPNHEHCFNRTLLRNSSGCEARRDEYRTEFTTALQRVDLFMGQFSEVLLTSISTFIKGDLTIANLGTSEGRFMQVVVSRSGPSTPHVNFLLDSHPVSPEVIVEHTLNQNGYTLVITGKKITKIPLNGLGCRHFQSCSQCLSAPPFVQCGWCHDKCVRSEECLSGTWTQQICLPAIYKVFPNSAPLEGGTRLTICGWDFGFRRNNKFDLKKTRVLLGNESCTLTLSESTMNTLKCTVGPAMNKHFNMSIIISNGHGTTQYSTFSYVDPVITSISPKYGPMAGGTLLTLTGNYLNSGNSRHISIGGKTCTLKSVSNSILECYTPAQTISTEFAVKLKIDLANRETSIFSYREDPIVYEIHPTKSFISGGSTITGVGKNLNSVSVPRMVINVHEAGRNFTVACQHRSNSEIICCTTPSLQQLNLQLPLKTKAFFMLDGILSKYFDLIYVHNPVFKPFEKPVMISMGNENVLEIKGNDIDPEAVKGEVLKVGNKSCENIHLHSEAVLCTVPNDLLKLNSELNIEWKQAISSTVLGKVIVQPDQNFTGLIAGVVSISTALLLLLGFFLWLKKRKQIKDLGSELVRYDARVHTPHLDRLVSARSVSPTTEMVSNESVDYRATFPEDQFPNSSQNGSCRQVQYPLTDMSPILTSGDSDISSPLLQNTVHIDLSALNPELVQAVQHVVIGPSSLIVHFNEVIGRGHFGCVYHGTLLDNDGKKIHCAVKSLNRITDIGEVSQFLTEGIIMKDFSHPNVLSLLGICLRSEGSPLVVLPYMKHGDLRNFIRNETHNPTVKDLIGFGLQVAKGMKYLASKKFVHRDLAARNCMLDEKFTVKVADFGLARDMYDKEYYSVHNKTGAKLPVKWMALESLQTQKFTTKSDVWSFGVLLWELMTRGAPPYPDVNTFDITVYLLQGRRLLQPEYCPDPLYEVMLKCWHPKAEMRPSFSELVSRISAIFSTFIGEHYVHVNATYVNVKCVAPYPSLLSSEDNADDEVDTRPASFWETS
Serine/threonine-protein kinase Nek6, sequence (Q9HC98 whole entry): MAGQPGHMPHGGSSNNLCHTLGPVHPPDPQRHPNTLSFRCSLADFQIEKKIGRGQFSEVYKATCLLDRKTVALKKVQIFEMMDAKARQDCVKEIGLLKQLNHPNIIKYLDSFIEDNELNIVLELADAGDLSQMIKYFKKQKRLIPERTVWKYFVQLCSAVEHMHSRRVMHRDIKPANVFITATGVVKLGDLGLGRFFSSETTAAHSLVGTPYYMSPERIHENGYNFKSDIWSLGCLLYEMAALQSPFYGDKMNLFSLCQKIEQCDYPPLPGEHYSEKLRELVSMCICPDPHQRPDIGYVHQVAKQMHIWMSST
NUAK family SNF1-like kinase 1 (Homo sapiens), sequence (O60285 whole entry): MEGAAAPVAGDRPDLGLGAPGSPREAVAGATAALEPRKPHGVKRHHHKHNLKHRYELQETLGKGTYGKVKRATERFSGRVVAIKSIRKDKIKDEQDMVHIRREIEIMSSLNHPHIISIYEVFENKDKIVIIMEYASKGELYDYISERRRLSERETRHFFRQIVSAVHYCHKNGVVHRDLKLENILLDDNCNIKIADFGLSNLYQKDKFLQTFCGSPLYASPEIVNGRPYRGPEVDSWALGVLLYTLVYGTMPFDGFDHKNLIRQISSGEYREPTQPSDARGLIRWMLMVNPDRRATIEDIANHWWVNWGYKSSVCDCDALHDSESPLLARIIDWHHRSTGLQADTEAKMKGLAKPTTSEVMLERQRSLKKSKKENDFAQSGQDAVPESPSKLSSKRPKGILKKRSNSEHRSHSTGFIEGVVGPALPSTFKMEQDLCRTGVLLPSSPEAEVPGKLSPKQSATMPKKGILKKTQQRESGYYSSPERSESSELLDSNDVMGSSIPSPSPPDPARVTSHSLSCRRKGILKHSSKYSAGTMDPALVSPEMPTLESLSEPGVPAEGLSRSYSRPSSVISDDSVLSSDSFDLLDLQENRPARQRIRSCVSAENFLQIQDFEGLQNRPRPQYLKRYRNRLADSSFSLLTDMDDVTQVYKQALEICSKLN
Mitogen-activated protein kinase 1, sequence (P28482 whole entry): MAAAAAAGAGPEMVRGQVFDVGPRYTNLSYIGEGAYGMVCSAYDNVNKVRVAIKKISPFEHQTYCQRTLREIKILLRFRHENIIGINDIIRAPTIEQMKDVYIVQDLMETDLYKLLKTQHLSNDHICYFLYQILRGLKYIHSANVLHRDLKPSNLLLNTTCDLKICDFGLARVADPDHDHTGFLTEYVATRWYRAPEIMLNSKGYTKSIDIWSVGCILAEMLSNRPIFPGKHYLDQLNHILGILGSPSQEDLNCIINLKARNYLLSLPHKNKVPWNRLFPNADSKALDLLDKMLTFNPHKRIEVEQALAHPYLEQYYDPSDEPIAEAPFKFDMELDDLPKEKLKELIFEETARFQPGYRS

CN1CCN(c2ccc(OC(F)(F)F)c(Nc3ncc4c(n3)-c3c(c(C(N)=O)nn3CCO)CC4)c2)CC1 [ONVANSERTIB]
IC50 [1]: > 10000 nM
Vd [2]: 9.5 L/kg
IC50 (L-363): 37 nM
IC50 (HCC1806): 18 nM
Activity [3]: 93%
IC50 [4]: > 10000 nM
IC50 (NCI-H146): 339 nM
IC50 (JIMT-1): 105 nM
inhibition (A2780 [5]): Active
IC50 (U-118-MG): 220 nM
IC50 [6]: > 10000 nM
IC50 (NCI-H82): 16 nM
Activity [7]: 90%
IC50 (ACHN): 429 nM
Activity (NHDF [8]): Non-Toxic
IC50 (T84): 174 nM
IC50 (SAOS-2): 45 nM
IC50 [9]: > 10000 nM
IC50 (NCI-H1975): 398 nM
Activity [10]: 93%
IC50 [11]: > 10000 nM
Activity (A2780 [12]): Active
IC50 [13]: > 10000 nM
IC50 (NCI-H460): 109 nM
IC50 [14]: 36 nM
Activity (NHDF [15]): Toxic
IC50 697: 26 nM
concentration at 240 h [16]: 433 nM
IC50 [17]: 15 nM
Activity [18]: 89%
inhibition (A2780 [19]): Active

— ChEMBL document CHEMBL5678806, “NMS-P937, an orally available, specific small-molecule polo-like kinase 1 inhibitor with antitumor activity in solid and hematologic malignancies” (Mol Cancer Ther, 2012)
